# TRPC4 potent = TRPC4 (mouse) allosteric potentiation; Q9QUQ5; HEK293 TRPC4beta/mu-opioid, DAMGO EC20, Fluo-4 Ca2+ flux; stronger effect = higher value; B-score at 10 µM; 310,000 compounds, 0.42% hits; AID 2227;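 active = B-score of calcium response area above 5 SD of library B-scores, with initial fluorescence ratio within 5 SD of library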
# Target sequence (Q9QUQ5 whole entry, looked up): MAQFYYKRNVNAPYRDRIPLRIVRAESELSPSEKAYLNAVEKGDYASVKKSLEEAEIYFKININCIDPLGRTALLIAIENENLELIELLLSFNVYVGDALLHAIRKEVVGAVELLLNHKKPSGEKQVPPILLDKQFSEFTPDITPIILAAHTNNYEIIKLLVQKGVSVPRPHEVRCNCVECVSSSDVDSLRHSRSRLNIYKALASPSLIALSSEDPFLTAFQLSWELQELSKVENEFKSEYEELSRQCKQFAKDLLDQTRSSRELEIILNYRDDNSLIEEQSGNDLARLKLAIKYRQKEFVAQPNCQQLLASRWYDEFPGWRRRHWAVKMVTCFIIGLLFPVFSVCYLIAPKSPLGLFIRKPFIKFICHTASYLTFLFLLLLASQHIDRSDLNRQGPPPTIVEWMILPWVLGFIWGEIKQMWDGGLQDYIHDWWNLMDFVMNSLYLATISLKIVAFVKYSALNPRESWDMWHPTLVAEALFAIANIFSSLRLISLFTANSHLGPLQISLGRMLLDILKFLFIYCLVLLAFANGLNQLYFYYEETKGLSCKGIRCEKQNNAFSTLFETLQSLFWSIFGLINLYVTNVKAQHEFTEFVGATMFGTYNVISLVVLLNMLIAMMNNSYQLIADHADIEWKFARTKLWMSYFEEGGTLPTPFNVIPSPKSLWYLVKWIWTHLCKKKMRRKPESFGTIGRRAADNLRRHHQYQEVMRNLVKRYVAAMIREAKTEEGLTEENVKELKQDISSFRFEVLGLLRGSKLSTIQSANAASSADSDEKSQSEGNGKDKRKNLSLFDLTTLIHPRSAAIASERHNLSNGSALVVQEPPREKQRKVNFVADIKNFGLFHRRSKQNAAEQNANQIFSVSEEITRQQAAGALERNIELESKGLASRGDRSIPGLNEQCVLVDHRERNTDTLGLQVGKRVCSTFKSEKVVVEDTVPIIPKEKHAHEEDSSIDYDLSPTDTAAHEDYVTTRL
# TRPC6 act = activators of mouse TRPC6 channel. B-score at 10 µM. 310,000 compounds, 0.13% hits. HEK293-TRPC6 membrane potential dye fluorescence; stronger effect = higher value;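 active = B-score of the integrated fluorescence ratio above library mean plus 3 SD, and starting fluorescence ratio within library mean plus 5 SD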;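 note: higher score means more depolarization so channel activation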
# TRPC4 act = TRPC4 (mouse) channel activation; Q9QUQ5; HEK293 TRPC4beta/mu-opioid, Fluo4 calcium fluorescence; stronger effect = higher value; B-score at 10 µM; 310,000 compounds, 0.49% hits; AID 2237;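 active = B-score above 5 SD of library B-scores, and initial fluorescence ratio not above library mean plus 5 SD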;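 note: positive B-score marks a calcium rise read as TRPC4 activation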
#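 System: HEK293 cells stably co-expressing mouse TRPC4beta and mu-opioid receptor; Schedule: Fluo4 dye loading 45 min at room temperature, 110 s recording; Detection: Fluo4 fluorescence, kinetic; Evaluation: B-scored integrated calcium fluorescence ratio; Controls: buffer (low) and maximal DAMGO (high).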
# TRPC6 inhibitor = blocks the mouse TRPC6 cation channel; AID 2553; 310,000 compounds, 1.1% hits; HEK293-TRPC6, membrane potential dye, ACh-evoked depolarization; stronger effect = lower value; Q61143; B-score at 10 µM;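 active = B-score under library mean minus 3 SD, initial fluorescence not abnormally high, positive integrated signal ratio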;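 note: B-score derived from integrated fluorescence ratio over the kinetic read; more negative B-score means stronger inhibition of depolarization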
# TRPC4 inh = blocks the mouse TRPC4 cation channel; 300,000 compounds, 0.39% hits; Q9QUQ5; HEK293 TRPC4beta/mu-opioid, DAMGO-evoked Fluo4 calcium flux; stronger effect = lower value; B-score at 10 µM; AID 2247;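 active = B-score over 3 SD under the library average, no early fluorescence shift, positive overall ratio signal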
#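 Assay system: TRPC4beta/mu-opioid receptor HEK293 cell line; compound dosing: single concentration per test compound; detection: Fluo4 Ca2+ flux fluorescence; evaluation: per-well B score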
# Kir21 inh = blocks the mouse Kir2.1 inward-rectifier potassium channel; B-score at 10 µM; 310,000 compounds, 0.85% hits; P35561; HEK293-Kir2.1, FluxOR thallium flux fluorescence; stronger effect = lower value; AID 1672;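 active = fluorescence ratio B-score at or below minus 3 SD of library scores, with starting-brightness B-score within 2 SD, cut at about -4.2 in these data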;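 note: channel flux triggered by added potassium and thallium sulfate stimulus; B-score of peak minus minimum fluorescence over baseline after thallium stimulus; more negative B-score means stronger Kir2.1 block with less thallium influx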
# Numbers stand for hits; 0 = inactive; ! = not confirmed by another sample. This is a sample that favours compounds with a hit; in the whole collection about 2.9% have one here.
SMILES,TRPC4 potent,TRPC6 act,TRPC4 act,TRPC6 inhibitor,TRPC4 inh,Kir21 inh
OC(CN1CCOCC1)c1csc2ccccc12 (stereo unspecified),0,0,0,0,0,0
COc1ccccc1CC(=O)N1CCN(CCc2ccccc2)CC1,0,0,119,0,0,0
CCc1ccc(NC(=O)CCNC(=O)N2C[C@H]3C[C@@H](C2)c2cccc(=O)n2C3)cc1,0,0,0,0,0,0
O=P(Nc1ccccc1Cl)(c1ccccc1)c1nc2c(s1)CCCC2 (stereo unspecified),14,0,0,0,0,0
O=c1cccc2n1CC1CC2CN(Cc2cccc(Cl)c2Cl)C1 (stereo unspecified),0,0,0,0,0,-7.81
Clc1ccc(CNCCc2ccc3c(c2)OCO3)cc1,0,0,0,0,0,-8.8
CCOC(=O)c1cc(C)n(CCc2cnc[nH]2)c1C,0,0,138,0,0,0
COc1c(C=C2C(=O)NC(=O)NC2=O)c(CCN(C)C(=O)c2ccccc2)cc2c1OCO2,0,0,0,0,0,-4.51
C=C1C(=O)O[C@@H]2C[C@@H](C)[C@@H]3C=CC(=O)[C@@]3(C)[C@@H](O)[C@H]12,0,0,0,0,0,-4.3
CCN1CCN(C(=O)Cc2ccccc2OC)CC1,0,0,79,0,0,0
CCCCn1c(O)c(C(C)=NCc2ccco2)c(=O)[nH]c1=O,0,0,0,0,0,0
CCC(COC(=O)c1cc(OC)c(OC)c(OC)c1)(c1ccccc1)N(C)C (stereo unspecified),0,0,54!,0,0,0
CNC(C)Cc1ccccc1Sc1ccc(O)cc1 (stereo unspecified),0,0,0,0,-6,0
N#CC(CCN1CCOCC1)(c1ccccc1)c1ccccc1,0,0,0,0,0,0
CCOc1c(Cl)cc(CNCCc2c[nH]c3ccccc23)cc1OC,0,0,53,0,0,0
C=CCn1c(O)c(C(C)=NC2CCN(Cc3ccccc3)CC2)c(=O)[nH]c1=O,0,0,0,0,0,0
N#Cc1ccc(NC(=O)CN2C(=O)NC3(CCCC3)C2=O)cc1Cl,0,0,0,0,0,0
CN(CC#CCN1CCCC1)C(=O)c1cccc(Cl)c1,0,0,0,0,0,0
N[C@@H](Cc1c[nH]c2ccccc12)c1nnc(SCc2ccc(Cl)cc2)o1,0,0,0,0,0,-5.22
Fc1ccccc1CCNCc1cccc2ccccc12,0,0,0,0,0,-12
O=C(c1ccc(F)c([N+](=O)[O-])c1)N1CC2CC(C1)c1cccc(=O)n1C2 (stereo unspecified),0,0,0,0,0,0
CCOc1cc(CNCCc2c[nH]c3ccccc23)cc(Cl)c1OCC,0,0,46,0,0,-7.58
COc1ccc(CN2CCCC(C(=O)c3ccc(Cl)cc3)C2)c(O)c1 (stereo unspecified),0,0,0,0,0,-10.5
O=P(Nc1ccccc1)(Nc1ccccc1)Oc1ccc(Cl)cc1,10,0,0,0,0,0
CC1CCCCC1NC(=O)CNC(=S)N1CC2CC(C1)c1cccc(=O)n1C2 (stereo unspecified),0,0,0,0,0,0
SMILES,TRPC4 potent,TRPC6 act,TRPC4 act,TRPC6 inhibitor,TRPC4 inh,Kir21 inh
CN1CCCN(C(=O)COc2ccc(F)cc2Cl)CC1,0,0,0,0,0,0
O=C1NC(=O)N(c2ccc3c(c2)OCO3)C(=O)/C1=C/c1ccc(N2CCCCC2)o1,0,0,0,0,0,-4.3
CC(C)n1c(O)c(C2c3cc(Cl)ccc3Oc3[nH]c(=O)n(C(C)C)c(=O)c32)c(=O)[nH]c1=O (stereo unspecified),0,0,0,0,0,-4.3
CCC(=NCCCN1CCOCC1)c1c(O)n(-c2ccccc2C)c(=O)[nH]c1=O,0,0,0,0,0,0
Cc1ccc(Cn2ccccc2=N)cc1,0,0,0,0,0,0
CCCN1CCC(NC2CCC(O)CC2)CC1 (stereo unspecified),0,0,0,0,0,0
O=C(CCCN1CCC2(CC1)C(=O)NCN2c1ccccc1)c1ccc(F)cc1,0,0,158,0,0,0
CCOc1ccc2nc(N=Nc3c(O)[nH]c(=S)[nH]c3=O)sc2c1,0,0,0,0,0,0
CN(C)CCn1cnc2ccccc21,15,0,0,0,0,0
Cc1c(OC(=O)N(C)C)ccc2c1O/C(=C\c1ccco1)C2=O,0,0,0,0,0,0
CC(N)Cc1c[nH]c2cc3c(cc12)OCCO3 (stereo unspecified),0,0,143,0,0,0
OC(CNCCc1c[nH]c2ccccc12)c1ccccc1 (stereo unspecified),0,0,0,0,0,0
FC(F)(F)c1cccc(-n2nnnc2C2(N3CCOCC3)CCCCC2)c1,0,0,0,0,0,0
c1ccc([C@@H]2CO2)cc1,0,0,0,0,0,0
NC(N)=N/N=C/c1cn(-c2ccccc2)nc1-c1cccs1,0,0,97,0,0,-9.3
Clc1cccc(CNCCc2ccc3c(c2)OCO3)c1,0,0,0,0,0,0
O=c1c2ccccc2nc(-c2cccs2)n1-c1ccccc1,0,0,0,0,0,0
O=c1[nH]c(O)c(N=Nc2cc([N+](=O)[O-])ccc2O)c(=O)[nH]1,0,0,0,0,0,0
O=C(c1cccc(C(F)(F)F)c1)C1CCCN(Cc2ccccc2O)C1 (stereo unspecified),0,0,0,0,-9,0
Cc1ccc(CN2CCCC(C(=O)c3cccc(C(F)(F)F)c3)C2)o1 (stereo unspecified),0,0,0,0,0,0
CN[C@@H]1C[C@@H](c2ccc(Cl)c(Cl)c2)c2ccccc21,0,0,0,0,0,-11
CCC(=NC1CCN(Cc2ccccc2)CC1)c1c(O)[nH]c(=O)[nH]c1=O,10,0,0,0,0,0
CN(C)C1(CNC(=O)Nc2ccc(Cl)c(Cl)c2)CCCCC1,0,0,91,0,0,0
Cc1ccsc1C(=O)C1CCCN(CCO)C1 (stereo unspecified),0,0,0,0,0,0
O=C(COc1ccccc1)NCCc1cnc[nH]1,0,0,0,0,0,0
COc1ccc(-c2nn(CCC#N)cc2C(=O)Nc2ccccc2Br)cc1[N+](=O)[O-],0,0,0,0,0,0

# From PubChem
